ChEMBL document CHEMBL3297685, “Carbonic anhydrase inhibitors: Synthesis, molecular docking, cytotoxic and inhibition of the human carbonic anhydrase isoforms I, II, IX, XII with novel benzenesulfonamides incorporating pyrrole, pyrrolopyrimidine and fused pyrrolopyrimidine moieties” (Bioorg Med Chem, 2014)

Tests used:
MCF7 [1] = test: Cytotoxicity against human MCF7 cells assessed as cell survival at 100 uM after 48 hrs by SRB assay; settings: MCF7, 48 h, read-out: Survival
MCF7 [2] = test: Cytotoxicity against human MCF7 cells assessed as cell survival at 25 uM after 48 hrs by […]; type: functional; settings: MCF7, 48 h, read-out: Survival
How it was run: (§1)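 MCF-7 human breast tumour cells seeded at 10^4 cells/well and left 24 h to attach. Compounds in DMSO added at 10, 25, 50 or 100 µM, triplicate wells per concentration, 48 h at 37 °C, 5% CO2. Cells fixed and stained 30 min with 0.4% SRB in 1% acetic acid, bound dye recovered in Tris-EDTA, absorbance read. Surviving fraction reported.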

Carbonic anhydrase 9 = Carbonic anhydrase 9 (Homo sapiens, UniProt Q16790); test: Inhibition of human recombinant carbonic anhydrase 9 preincubated for 15 mins by stopped-flow CO2 hydrase assay
MCF7 [3] = test: Cytotoxicity against human MCF7 cells assessed as cell survival at 10 uM after 48 hrs by […]; type: functional; settings: MCF7, 48 h, read-out: Survival
How it was run: as §1

MCF7 [4] = test: Cytotoxicity against human MCF7 cells assessed as reduction in cell survival after 48 hrs by MTT assay; settings: MCF7, 48 h
MCF7 [5] = test: Cytotoxicity against human MCF7 cells assessed as cell survival at 50 uM after 48 hrs by […]; type: functional; settings: MCF7, 48 h, read-out: Survival
How it was run: as §1

Row | Structure (SMILES) | viability at 100 µM (MCF7 [1]) [%] | viability at 25 µM (MCF7 [2]) [%] | Ki (Carbonic anhydrase 9) [µM] | viability at 10 µM (MCF7 [3]) [%] | IC50 (MCF7 [4]) [µM] | viability at 50 µM (MCF7 [5]) [%]
1 | C/C(CC(=O)c1ccccc1)=N/n1cnc2c(c(-c3ccc(Br)cc3)cn2-c2ccc(S(N)(=O)=O)cc2)c1=N | 30.1 | 33.3 | 0.0028 | 38.1 | 7.84 | 25.1
2 | CC1=NN2C=Nc3c(c(-c4ccc(Br)cc4)cn3-c3ccc(S(N)(=O)=O)cc3)C2=NC(c2ccccc2)=C1 | 28 | 30.6 | 0.0036 | 30.3 | 7.29 | 27.7
3 | N#Cc1c(-c2ccc(Br)cc2)cn(-c2ccc(S(N)(=O)=O)cc2)c1N | 25.5 | 27.3 | 0.0063 | 32.7 | 7.56 | 23.3
4 | CCO/C=N/c1c(C#N)c(-c2ccc(Br)cc2)cn1-c1ccc(S(N)(=O)=O)cc1 | 25.6 | 29.4 | 0.0039 | 34 | 7.56 | 24.6
5 | N=c1c2c(-c3ccc(Br)cc3)cn(-c3ccc(S(N)(=O)=O)cc3)c2ncn1N | 26.8 | 30.9 | 0.0027 | 33 | 7.29 | 22.7
6 | N#Cc1c(N)nn2cnc3c(c(-c4ccc(Br)cc4)cn3-c3ccc(S(N)(=O)=O)cc3)c12 | 22.1 | 29.2 | 0.0024 | 34.7 | 7.56 | 21.3
7 | CCOC(=O)c1nc2c3c(-c4ccc(Br)cc4)cn(-c4ccc(S(N)(=O)=O)cc4)c3ncn2n1 | 30.9 | 28.1 | 0.0027 | 30.5 | 7.29 | 27.4
8 | CCOC(=O)Cc1nc2c3c(-c4ccc(Br)cc4)cn(-c4ccc(S(N)(=O)=O)cc4)c3ncn2n1 | 33.5 | 41 | 0.003 | 42.6 | 8.94 | 34.8
9 | CC(=O)Cc1nc2c3c(-c4ccc(Br)cc4)cn(-c4ccc(S(N)(=O)=O)cc4)c3ncn2n1 | 35 | 39.9 | 0.0031 | 40 | 8.94 | 36.5
10 | CCOC(=O)n1c(=O)nc2c3c(-c4ccc(Br)cc4)cn(-c4ccc(S(N)(=O)=O)cc4)c3ncn21 | 21.6 | 31.1 | 0.0026 | 36.1 | 7.56 | 23.2
11 | NS(=O)(=O)c1ccc(-n2cc(-c3ccc(Br)cc3)c3c2ncn2nnnc32)cc1 | 21.6 | 29.4 |  | 34.8 | 7.84 | 25.4
12 | NS(=O)(=O)c1ccc(-n2cc(-c3ccc(Br)cc3)c3c2N=CN2NC(=O)CN=C32)cc1 | 36.2 | 35.8 |  | 39.3 | 8.11 | 33.7
13 | NS(=O)(=O)c1ccc(-n2cc(-c3ccc(Br)cc3)c3c2ncn2[nH]c(=O)c(=O)nc32)cc1 | 35.8 | 36.6 | 0.325 | 43.6 | 8.66 | 35
14 | CC1=CC(C)=NN2C=Nc3c(c(-c4ccc(Br)cc4)cn3-c3ccc(S(N)(=O)=O)cc3)C2=N1 | 37.5 | 28.5 | 0.0496 | 38 | 7.84 | 33.2
15 | N#CC1=C(N)N=C2c3c(-c4ccc(Br)cc4)cn(-c4ccc(S(N)(=O)=O)cc4)c3N=CN2N=C1 | 37.9 | 38 | 0.0031 | 38.2 | 8.11 | 40.1
16 | CCOC(=O)C1=C(N)N=C2c3c(-c4ccc(Br)cc4)cn(-c4ccc(S(N)(=O)=O)cc4)c3N=CN2N=C1 | 39.1 | 37.7 | 0.003 | 37.2 | 7.84 | 35.3
17 | NS(=O)(=O)c1ccc(-n2cc(-c3ccc(Br)cc3)c3c2ncn2nc4c5ccccc5nc-4nc32)cc1 | 38.1 | 33.8 |  | 34.7 | 7.84 | 31.5
18 | CC(=O)N1C(=O)/C(=N\n2cnc3c(c(-c4ccc(Br)cc4)cn3-c3ccc(S(N)(=O)=O)cc3)c2=N)c2ccccc21 | 32.6 | 28.7 |  | 34.2 | 7.56 | 25.9
19 | COc1cccc2c1C(=O)c1c(O)c3c(c(O)c1C2=O)C[C@@](O)(C(=O)CO)C[C@@H]3O[C@H]1C[C@H](N)[C@H](O)[C@H](C)O1 [DOXORUBICIN] | 26.6 | 30.9 |  | 31.4 |  | 25.1
